What was measured:
Format in all cases: functional
[1] = tested on: UO-31; experiment: Cytotoxicity against human UO31 cells assessed as cell growth at 10 uM after 48 hrs by SRB assay relative to control; conditions: UO-31, 48 h, read-out: Activity
How it was run: (§1)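 NCI-60 one-dose screen run by NCI DTP: each cell line exposed to a single 10 µM dose, and percentage growth recorded against untreated growth.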

[2] = tested on: U-251; experiment: Cytotoxicity against human U251 cells assessed as cell growth at 10 uM after 48 hrs by SRB assay relative to control; conditions: U-251, 48 h, read-out: Activity; how it was run: as §1
[3] = tested on: BT-549; experiment: Cytotoxicity against human BT549 cells assessed as cell growth at 10 uM after 48 hrs by SRB assay relative to control; conditions: BT-549, 48 h, read-out: Activity
How it was run: (§2)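 First-stage NCI-60 screen by the NCI Developmental Therapeutics Program. Each compound was tested once at a single concentration of 10 μM against the 60-cell-line panel. Growth percentage was reported for each cell line.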

[4] = tested on: TK-10; experiment: Cytotoxicity against human TK10 cells assessed as cell growth at 10 uM after 48 hrs by SRB assay relative to control; conditions: TK-10, 48 h, read-out: Activity; how it was run: as §1
[5] = tested on: NCI-H460; experiment: Cytotoxicity against human NCI-H460 cells assessed as cell growth at 10 uM after 48 hrs by SRB assay relative to control; conditions: NCI-H460, 48 h, read-out: Activity
How it was run: (§3)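 First-stage NCI DTP one-dose screen against the 60 human tumour cell line panel. Compounds were tested at a single 10 μM level, and results are given as growth percentage.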

[6] = tested on: HOP-92; experiment: Cytotoxicity against human HOP92 cells assessed as cell growth at 10 uM after 48 hrs by SRB assay relative to control; conditions: HOP-92, 48 h, read-out: Activity; how it was run: as §2
[7] = tested on: RPMI-8226; experiment: Cytotoxicity against human RPMI8226 cells assessed as cell growth at 10 uM after 48 hrs by SRB assay relative to control; conditions: RPMI-8226, 48 h, read-out: Activity; how it was run: as §3
[8] = tested on: K562; experiment: Cytotoxicity against human K562 cells assessed as cell growth at 10 uM after 48 hrs by SRB assay relative to control; conditions: K562, 48 h, read-out: Activity; how it was run: as §2
[9] = tested on: SNB-75; experiment: Cytotoxicity against human SNB75 cells assessed as cell growth at 10 uM after 48 hrs by SRB assay relative to control; conditions: SNB-75, 48 h, read-out: Activity; how it was run: as §1
[10] = tested on: HCC 2998; experiment: Cytotoxicity against human HCC2998 cells assessed as cell growth at 10 uM after 48 hrs by SRB assay relative to control; conditions: HCC 2998, 48 h, read-out: Activity; how it was run: as §2
[11] = tested on: OVCAR-8; experiment: Cytotoxicity against human OVCAR8 cells assessed as cell growth at 10 uM after 48 hrs by SRB assay relative to control; conditions: OVCAR-8, 48 h, read-out: Activity; how it was run: as §3
[12] = tested on: NCI-H23; experiment: Cytotoxicity against human NCI-H23 cells assessed as cell growth at 10 uM after 48 hrs by SRB assay relative to control; conditions: NCI-H23, 48 h, read-out: Activity; how it was run: as §3
[13] = tested on: IGROV-1; experiment: Cytotoxicity against human IGROV1 cells assessed as cell growth at 10 uM after 48 hrs by SRB assay relative to control; conditions: IGROV-1, 48 h, read-out: Activity; how it was run: as §2
[14] = tested on: HCT-116; experiment: Cytotoxicity against human HCT116 cells assessed as cell growth at 10 uM after 48 hrs by SRB assay relative to control; conditions: HCT-116, 48 h, read-out: Activity; how it was run: as §2
[15] = tested on: SR; experiment: Cytotoxicity against human SR cells assessed as cell growth at 10 uM after 48 hrs by SRB assay relative to control; conditions: read-out: Activity; how it was run: as §1
[16] = tested on: DU-145; experiment: Cytotoxicity against human DU145 cells assessed as cell growth at 10 uM after 48 hrs by SRB assay relative to control; conditions: DU-145, 48 h, read-out: Activity; how it was run: as §2
[17] = tested on: RXF 393; experiment: Cytotoxicity against human RXF393 cells assessed as cell growth at 10 uM after 48 hrs by SRB assay relative to control; conditions: RXF 393, 48 h, read-out: Activity; how it was run: as §3
[18] = tested on: Malme-3M; experiment: Cytotoxicity against human MALME-3M cells assessed as cell growth at 10 uM after 48 hrs by SRB assay relative to control; conditions: read-out: Activity; how it was run: as §2
[19] = tested on: MCF7; experiment: Cytotoxicity against human MCF7 cells assessed as cell growth at 10 uM after 48 hrs by SRB assay relative to control; conditions: MCF7, 48 h, read-out: Activity; how it was run: as §2
[20] = tested on: SK-MEL-5; experiment: Cytotoxicity against human SK-MEL-5 cells assessed as cell growth at 10 uM after 48 hrs by SRB assay relative to control; conditions: SK-MEL-5, 48 h, read-out: Activity; how it was run: as §3
[21] = tested on: UACC-62; experiment: Cytotoxicity against human UACC62 cells assessed as cell growth at 10 uM after 48 hrs by SRB assay relative to control; conditions: UACC-62, 48 h, read-out: Activity; how it was run: as §1
[22] = tested on: HT-29; experiment: Cytotoxicity against human HT-29 cells assessed as cell growth at 10 uM after 48 hrs by SRB assay relative to control; conditions: HT-29, 48 h, read-out: Activity; how it was run: as §2
[23] = tested on: OVCAR-3; experiment: Cytotoxicity against human OVCAR3 cells assessed as cell growth at 10 uM after 48 hrs by SRB assay relative to control; conditions: OVCAR-3, 48 h, read-out: Activity; how it was run: as §3
[24] = tested on: SN12C; experiment: Cytotoxicity against human SN12C cells assessed as cell growth at 10 uM after 48 hrs by SRB assay relative to control; conditions: read-out: Activity; how it was run: as §3
[25] = tested on: LOX IMVI; experiment: Cytotoxicity against human LOXIMVI cells assessed as cell growth at 10 uM after 48 hrs by SRB assay relative to control; conditions: read-out: Activity; how it was run: as §2
[26] = tested on: SK-MEL-28; experiment: Cytotoxicity against human SK-MEL-28 cells assessed as cell growth at 10 uM after 48 hrs by SRB assay relative to control; conditions: SK-MEL-28, 48 h, read-out: Activity; how it was run: as §3
[27] = tested on: SF-268; experiment: Cytotoxicity against human SF268 cells assessed as cell growth at 10 uM after 48 hrs by SRB assay relative to control; conditions: SF-268, 48 h, read-out: Activity; how it was run: as §3
[28] = tested on: COLO 205; experiment: Cytotoxicity against human COLO205 cells assessed as cell growth at 10 uM after 48 hrs by SRB assay relative to control; conditions: COLO 205, 48 h, read-out: Activity; how it was run: as §2
[29] = tested on: CAKI-1; experiment: Cytotoxicity against human Caki1 cells assessed as cell growth at 10 uM after 48 hrs by SRB assay relative to control; conditions: CAKI-1, 48 h, read-out: Activity; how it was run: as §2

| Structure (SMILES) | growth at 10 µM [1] | growth at 10 µM [2] | growth at 10 µM [3] | growth at 10 µM [4] | growth at 10 µM [9] | growth at 10 µM [10] | growth at 10 µM [11] | growth at 10 µM [12] | growth at 10 µM [13] | growth at 10 µM [14] | growth at 10 µM [17] | growth at 10 µM [18] | growth at 10 µM [19] | growth at 10 µM [20] | growth at 10 µM [21] | growth at 10 µM [22] | growth at 10 µM [24] | growth at 10 µM [25] | growth at 10 µM [26] | growth at 10 µM [28] | other results |
| --- | --- | --- | --- | --- | --- | --- | --- | --- | --- | --- | --- | --- | --- | --- | --- | --- | --- | --- | --- | --- | --- |
| Cc1ccc(Sc2cc3c(c4nsnc24)C(=O)c2ccccc2C3=O)c(C)c1 | 65.7% | 105% | 94.5% | 127% | 76% | 121% | 105% | 89.4% | 95% | 94.5% | 106% | 108% | 79.8% | 110% | 94.5% | 101% | 98.7% | 90.4% | 119% | 107% | growth at 10 µM [5]: 102%; growth at 10 µM [6]: 97.8%; growth at 10 µM [7]: 85.1%; growth at 10 µM [8]: 68%; growth at 10 µM [15]: 70.3%; growth at 10 µM [16]: 110%; growth at 10 µM [23]: 105%; growth at 10 µM [27]: 90.6% |
| O=C1c2ccccc2C(=O)c2c1cc(Sc1cccc(Cl)c1)c1nsnc21 | -74.8% | -69.5% | 36.2% | 53.8% | 26.1% | 102% | -22.9% | -26.9% | -13.5% | -67.8% | -27.8% | -86.6% | -69.4% | 19% | -65% | 102% | -66.2% | -59.2% | 25% | 106% | growth at 10 µM [29]: -3.69% |
| O=C1c2ccccc2C(=O)c2c1cc(Sc1ccc(F)cc1F)c1nsnc21 | 70.3% | 34.5% | 66.4% | 112% | 42.9% | 107% | 0.32% | 9.53% |  | -63.1% | 36.7% | 39.5% | 6.58% | 48.5% | 53.3% | 102% | 9.12% | -42% | 79.5% | 104% | growth at 10 µM [5]: 83.6%; growth at 10 µM [6]: -18.4%; growth at 10 µM [7]: 6.29%; growth at 10 µM [8]: -21.1%; growth at 10 µM [15]: 0.2%; growth at 10 µM [16]: 41.3%; growth at 10 µM [23]: -52.3%; growth at 10 µM [27]: 8.47%; growth at 10 µM [29]: 24% |
| COc1cccc(Sc2cc3c(c4nsnc24)C(=O)c2ccccc2C3=O)c1 | 75.5% | 101% | 94.9% | 131% | 81.8% | 105% | 97.3% | 76.4% | 99.9% | 85.7% | 124% | 113% | 72.8% | 100% | 87.7% | 105% | 95.9% | 71% | 102% | 110% | growth at 10 µM [5]: 100%; growth at 10 µM [6]: 101%; growth at 10 µM [7]: 52%; growth at 10 µM [8]: 38.5%; growth at 10 µM [15]: 36.1%; growth at 10 µM [16]: 98.9%; growth at 10 µM [23]: 85.8%; growth at 10 µM [27]: 89.8% |
| CCOc1cccc(Sc2cc3c(c4nsnc24)C(=O)c2ccccc2C3=O)c1 | 76.7% | 110% | 104% | 125% | 77.2% | 105% | 112% | 94.1% | 94.7% | 101% | 118% | 109% | 78.8% | 107% | 109% | 106% | 105% | 84.1% | 112% | 106% | growth at 10 µM [29]: 84.2% |

Source: ChEMBL document CHEMBL3621107, “Ring fusion strategy for synthesis and lead optimization of sulfur-substituted anthra[1,2-c][1,2,5]thiadiazole-6,11-dione derivatives as promising scaffold of antitumor agents” (Eur J Med Chem, 2015)
